Only some compounds are listed: those with a hit (about 1.7% of all), similar ones and a draw of the others.
Hsp70 activator – Hsp70 transcriptional activation, primary screen; HeLa Hsp70 promoter luciferase reporter, luminescence; scaled: vehicle 0, proteasome-inhibitor control 100%; activation, % at 10 µM; 200,000 tested, 0.04% active;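 active = activation above the mean across all tested compounds plus 3 SD, cutoff set per campaign, cut at about 5.5% in these data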;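 also: 100% = MG132 at 30 µM as the positive control and 0% = DMSO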
Dynein transport – blocks dynein driven cargo transport along microtubules; z-score, hits read low; 3617.4 mouse cells, GR-EGFP nuclear translocation imaging; test concentration mostly 20 µM; stimulated with dexamethasone, 1 µM; active compounds read low; 220,000 tested, 0.47% active; AID 1381;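 active = plate z-score of nuclear minus cytoplasmic receptor signal below a set negative limit, without overly bright fluorescence or cell loss, cut at about -3.5 in these data, passing the limit was not always enough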;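 also: z-score of nuclear minus cytoplasmic ring GR-EGFP intensity difference per well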
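Also added – dexamethasone, 1.0 µM final · Buffer or medium – tet-free, stripped-serum medium · Schedule – induction 48 h, compound 1 h, agonist 30 min · Detection – formaldehyde fixation, Hoechst nuclear stain, 10x automated fluorescence imaging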
EP2 mod – modulates human prostaglandin E2 receptor EP2 signaling; P43116; EP2-expressing cells, cAMP HTRF FRET, PGE2 co-stimulation; induction, % at 25 µM; 260,000 tested, 0.83% active; AID 940;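 active = compounds whose cAMP rise, as percent of the full-agonist control response, exceeds 60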;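 also: rat C6 glioma line stably carrying human EP2 under a CMV promoter; the protocol text gives 20 µM as final concentration; 100% = response of wells given 1 µM PGE2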
Target sequence (P43116 whole entry, looked up): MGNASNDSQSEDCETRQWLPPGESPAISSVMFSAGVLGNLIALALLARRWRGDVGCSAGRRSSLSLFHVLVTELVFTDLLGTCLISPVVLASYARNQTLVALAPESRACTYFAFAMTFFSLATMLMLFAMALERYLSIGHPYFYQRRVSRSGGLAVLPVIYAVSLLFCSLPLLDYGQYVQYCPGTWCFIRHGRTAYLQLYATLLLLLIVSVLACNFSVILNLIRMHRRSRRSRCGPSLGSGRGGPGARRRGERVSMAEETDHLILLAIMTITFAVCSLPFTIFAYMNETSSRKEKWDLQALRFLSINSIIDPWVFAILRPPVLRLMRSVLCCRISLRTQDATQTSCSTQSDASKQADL
EP2 antag – blocks the human prostaglandin E2 receptor EP2; P43116; C6 glioma cells expressing human EP2, cAMP TR-FRET; cells stimulated with saturating PGE2; inhibition, % at 25 µM; 260,000 tested, 0.52% active; AID 1422;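 active = percent inhibition above 40 after rounding to a whole number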;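 also: rat C6 glioma host cells with rolipram phosphodiesterase inhibitor present; the protocol text gives 20 µM as final concentration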
Numbers without * were called inactive; x = no result shown; ! = a repeat was not active.

SMILES	Hsp70 activator	Dynein transport	EP2 mod	EP2 antag
COc1ccc(OC)c(NC(=O)CSc2ncc(-c3ccc(C)cc3)n2Cc2ccco2)c1	x	x	34	12
CC(C)CSc1nc2c(c(=O)[nH]c(=O)n2C)n1CCc1ccccc1	0	0.16	44	2
Clc1ccc(/C=N/NC(=Nc2ccccc2)c2ccccn2)c(Cl)c1	1	-0.33	61*	x
OC(CN1CCN(c2ccc(F)cc2)CC1)c1ccc2c(c1)CCO2 (configuration not stated)	x	x	-57	8
Cc1ccccc1OCCn1c(=O)sc2ccccc21	0	-0.097	63*!	2
CCC(c1nnnn1CCc1ccccc1)N(Cc1ccco1)Cc1cc2cc(C)ccc2[nH]c1=O (configuration not stated)	x	x	38	9
COc1cc2c(c3oc(-c4ccccc4)cc(=O)c13)C=CC(C)(C)O2	-1	0.11	-12	50*
CCOc1ccccc1NC(=O)CSc1nc(C)nc2sc(C)c(C)c12	x	x	73*	5
CSc1nc2ccsc2c(=O)n1-c1ccccc1	0	-0.049	38	8
CCOC(=O)c1cnc(-n2nc(C)cc2C)nc1Nc1ccc(N(C)C)cc1	0	-0.69	62*	7
c1ccc(C2CC(c3cccs3)=NN2c2ccccc2)cc1 (configuration not stated)	x	-0.75	10	20
CCn1cc(CNC(=O)CCCSc2nc(-c3ccco3)cc(C(F)(F)F)n2)cn1	x	x	-23	25
Cc1cc(C)c(NC(=O)/C(=C/c2ccccc2)c2ccccc2)c(C)c1	-1	0.56	62*	3
O=C1NC2(CCN(CC(=O)N3CCCC4CCCCC43)CC2)Oc2ccccc21 (configuration not stated)	x	x	-68	11
CC1=C(C#N)c2nc(N)c(C#N)c(C)c2/C1=C/c1cccc(F)c1	x	x	-87	27
CCCn1c(=O)[nH]c(=O)c2c(C(F)(F)F)cc(-c3ccc(C)cc3)nc21	0	1.4	40	9
Cc1ccc(NC2SC(=O)N(C)C2=O)cc1 (configuration not stated)	x	x	-25	8
COc1cc2ncc(C(=O)c3ccccc3)c(N3CCN(Cc4ccccc4)CC3)c2cc1OC	x	-0.6	86*	7
O=C(CCCN1C(=O)/C(=C/c2ccco2)SC1=S)Nc1ccccc1C(=O)O	x	-0.22	-36	16
CSc1nc2nccc(-c3ccc(Oc4ccccc4)cc3)n2n1	0	-0.66	-11	12
CC1=C(C#N)c2nc(N)c(C#N)c(C)c2/C1=C\c1ccc(C)cc1	0	1.8	-111	40*!
Cc1ccc(C(=O)Oc2oc(-c3ccccc3)nc2C=Nc2ccc(N(C)C)cc2)cc1	0	-0.69	47	42*
O=C(N/C=N/OCc1ccc(Cl)cc1Cl)NOCc1ncc(C(F)(F)F)cc1Cl	0	-0.76	61*	5
CCn1c(CNc2ccc(C)cc2)nnc1SCC(=O)N1CCOCC1	x	x	-80	12
CCCCCCn1c(SCC(=O)OC)nc2c1c(=O)[nH]c(=O)n2C	0	0.15	12	13
SMILES	Hsp70 activator	Dynein transport	EP2 mod	EP2 antag
CCCCCCCCOC(=O)C1=C(C)Nc2nnnn2C1c1cccs1 (configuration not stated)	0	2.8	66*	3
O=C(CCN1Cc2ccccc2C1=O)NCc1nc(-c2ccccc2Cl)no1	x	x	-47	10
CCN1CCc2c(sc(NC(=S)NC(=O)c3ccc(Cl)cc3)c2C(N)=O)C1	x	-1.4	-59	41*
C=CCNC(=O)CSc1ncc(-c2ccc(F)cc2)[nH]1	x	x	-39	11
O=c1c2ccccc2nc(/C=C/c2cccnc2)n1Cc1ccccc1	0	-1.3	16	3
O=c1ccsn1Cc1ccccc1	0	-3.4	-43	65*
O=C1COc2ccc(S(=O)(=O)Nc3cccc(C(=O)N4CCOCC4)c3)cc2N1	x	x	-5	3
COc1cccc(/C(O)=C/c2nc3ccc(C(=O)NCCc4cccc(C)c4)cc3[nH]c2=O)c1	0	-2.2	-2	9
Nc1nc2c(ncn2[C@@H]2CC[C@@H](CO)O2)c(=O)n1C(=O)c1ccccc1	x	x	-4	57*
COc1ccc2[nH]c3c(N4CCN(Cc5ccc6c(c5)OCO6)CC4)ncnc3c2c1	0	-0.73	-80	60*
Cc1oc(S(=O)(=O)N2CCCC2)cc1C(=O)Nc1ccccc1	x	-0.84	-5	7
S=c1[nH]nc(COc2ccc3ccccc3c2)n1-c1ccccc1	x	x	-20	8
CCOC(=O)c1sc(Nc2ccc(C)cc2C)nc1C	0	-1.3	64*	9
Nc1ncnc2c1ncn2[C@@H]1O[C@H](CO)[C@H](O)C1O (some centres not stated)	x	x	13	8
C=C(C)CSc1nc2c(c(=O)n(C)c(=O)n2C)n1Cc1ccc(Cl)cc1	x	x	61*	7
COc1cccc(/C(O)=C2/C(=O)C(=O)N(CCCn3ccnc3)C2c2cccnc2)c1 (configuration not stated)	x	x	0	12
CNC(=O)CSc1nc(-c2ccccc2)c(-c2ccccc2)o1	1	0.39	25	3
Cn1nc([N+](=O)[O-])nc1Sc1nnc(-c2ccccc2)o1	0	-3.7*	18	7
C=CC(C1=CC(=O)C=CC1=O)c1ccccc1 (configuration not stated)	x	x	-1	8
CS(=O)(=O)N(CC(=O)NCc1ccncc1)c1ccccc1	x	x	7	12
CCOc1ccc(CC(=O)NNC(=O)/C=C/C(=O)O)cc1	x	-1.2	7	5
CCOC(=O)Nc1cccc(Nc2ccccc2)c1	0	-0.23	62*	6
CC(=O)O[C@H]1CC[C@@]2(C)C(=CC[C@@H]3[C@H]4CC[C@@H](c5cc(C(F)(F)F)n(C(C)=O)n5)[C@]4(C)CC[C@H]32)C1	x	x	18	42*
CC1=c2c(oc3cc(O)c(Nc4c(C)cc(O)cc4O)c(C)c23)=CC(=O)C1=Nc1c(C)cc(O)cc1O	x	x	-7	53*
CCN1CCN(CC(=O)NC23CC4CC(CC(C4)C2)C3)CC1	x	x	-17	7
SMILES	Hsp70 activator	Dynein transport	EP2 mod	EP2 antag
O=C1OCCC/C1=C\c1ccc2c(c1)OCO2	x	-0.48	82*	6
Cc1ccc(C2(C(=O)N[C@H](Cn3nc(-c4cccs4)ccc3=O)C(C)C)CC2)cc1	x	x	76*	5
COc1ccc(C(=O)/C=C/C(=O)N(Cc2ccccc2)C(C(=O)NC2CCCCC2)c2ccncc2)c(O)c1 (configuration not stated)	-1	-0.32	10	10
c1ccc2c(c1)C(=Nc1ccc(N=C3c4ccccc4-c4ccccc43)cc1)c1ccccc1-2	x	x	-8	45*
O=C(CCN1CCCCCC1)c1ccccc1	-1	-3	-7	52*
O=C(Nc1ccncc1)c1ccc2c(c1)C(=O)N(C1CCCCC1)C2=O	0	0.58	-10	46*
O=C(c1nccs1)C1CCN(C(=O)c2n[nH]c3c2CCCC3)CC1	x	x	-27	x
CCOC(=O)c1nnn(-c2nonc2-n2cccc2)c1CN1CCCCC1	0	-0.43	63*	11
Cc1oc(C2CC2)cc1C(=O)N1CCC(c2ccnc3nc(C(F)(F)F)nn23)CC1	x	x	-23	x
O=c1c2ccccc2c(-c2ccc(Cl)cc2)nn1-c1ccccc1	0	x	63*	5
CCc1nn(CC(=O)NCc2ccco2)c(=O)c2cc3occc3n12	x	x	-39	4
CSc1cnn(-c2ccccc2)c(=O)c1SC	-1	-1.3	3	42*
CCOC(=O)CCN(Cc1cccs1)S(=O)(=O)c1ccc(Cl)cc1	0	4.6	61*	8
Clc1ccc(CN2CCCN(Cc3ccc(Cl)cc3)C2c2cc3ccccc3c3ccccc23)cc1	x	x	12	51*

High-throughput results: PubChem, several laboratories
